NR1D1 modulator: modulators of human Rev-erb alpha DNA binding; P20393; Rev-erbα–FITC-DNA binding, fluorescence polarization, 90 min; activity, % at 10 µM; 370,000 compounds, 0.79% hits;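 active means activity above about 14%, limit read from the data; passing the limit was not always enough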;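 further: 0% = DMSO wells with 35 nM protein and 100% = DMSO wells with 750 nM protein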
Target sequence (P20393 whole entry, looked up): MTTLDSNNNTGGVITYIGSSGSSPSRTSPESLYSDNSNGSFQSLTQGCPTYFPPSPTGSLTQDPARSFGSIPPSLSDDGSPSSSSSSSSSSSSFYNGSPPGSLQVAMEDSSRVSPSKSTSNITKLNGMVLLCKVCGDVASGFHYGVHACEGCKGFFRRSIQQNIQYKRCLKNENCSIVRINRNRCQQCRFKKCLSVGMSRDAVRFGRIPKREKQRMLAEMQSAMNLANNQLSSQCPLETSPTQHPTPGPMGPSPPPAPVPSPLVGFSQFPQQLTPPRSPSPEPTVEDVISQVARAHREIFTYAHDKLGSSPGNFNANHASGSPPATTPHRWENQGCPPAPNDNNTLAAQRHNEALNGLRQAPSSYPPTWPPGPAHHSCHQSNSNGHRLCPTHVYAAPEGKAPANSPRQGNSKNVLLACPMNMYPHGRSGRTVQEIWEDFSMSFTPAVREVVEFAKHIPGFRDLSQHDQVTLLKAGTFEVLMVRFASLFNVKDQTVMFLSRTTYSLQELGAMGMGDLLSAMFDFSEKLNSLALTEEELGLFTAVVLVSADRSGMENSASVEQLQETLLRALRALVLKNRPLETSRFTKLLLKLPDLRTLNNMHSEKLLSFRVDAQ
rCAG binder: r(CAG) repeat RNA binding | inhibition, % at 3 µM | TO-PRO-1 dye displacement fluorescence | 370,000 compounds, 1.3% hits;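 active means inhibition above the plate cutoff, the mean of all test compounds on that plate plus 3 SD, cut at about 35% in these data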;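 further: 0% = DMSO alone and 100% = 100 µM mitoxantrone as full dye displacement; higher means more dye released from RNA so lower well fluorescence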
NR2E3 ag-1: human photoreceptor-specific nuclear receptor agonism; Q9Y5X4; CHO-S Gal4-NCOR/VP16-NR2E3 two-hybrid, luciferase; inhibition of corepressor binding, % at 3.98 µM; 360,000 compounds, 0.35% hits;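 active means inhibition above the mean of all tested compounds plus 3 SD, cut at about 70% in these data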;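 further: 0% = DMSO with NR2E3 transfected cells and 100% = cells lacking NR2E3 construct; higher means lower luciferase signal from less NR2E3 corepressor binding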
PG9 binder: small molecules binding HIV-1 gp120 antibody PG9 | AID 624416 | 360,000 compounds, 0.43% hits | TR-FRET gp120-PG9 antibody binding | inhibition, % at 6.7 µM; in the data active means inhibition above about 8.5%
NR2E3 ag-2: activates human photoreceptor nuclear receptor NR2E3. Q9Y5X4. GST-NR2E3/biotin-RetCOR TR-FRET, 1536-well. inhibition of corepressor binding, % at 4.78 µM. 320,000 compounds, 0.12% hits. AID 2300;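 active means percent inhibition above the cutoff of mean plus 3 SD of all tested compounds, set per screening campaign, cut at about 20% in these data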;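 further: 0% = DMSO wells and 100% = biotin wells as full block of FRET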
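Test system – NR2E3–RetCOR corepressor complex · Quantity – NR2E3 fusion 1.35 nM · Buffer or medium – Tris pH 7.5 · Incubation – Compound–protein incubation for 5 h at 4 °C · Technique – TR-FRET, Eu(K)-anti-GST donor, streptavidin-D2 acceptor, ex 340, em 617/671 nm · Evaluation – percent inhibition of 671/617 nm emission ratio versus biotin and DMSO controls · Plate – 1536-well format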
rCAG bind conf: r(CAG) RNA repeat binding, confirmation | shares compounds with rCAG binder | TO-PRO-1 dye displacement fluorescence | inhibition, % at 3 µM | 4,300 compounds, 70% hits | AID 652065;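 active means inhibition above a per-plate cutoff, the mean inhibition of sample wells plus 3 SD, cut at about 35% in these data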;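 further: loss of TO-PRO-1 fluorescence as compound displaces dye from 1x1 AA loop RNA; 0% = DMSO only wells and 100% = 100 µM mitoxantrone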
DNA CAG counter: disrupts DNA CAG TO-PRO-1 complex, flagging rCAG hits. 4,300 compounds, 94% hits. AID 652068. inhibition, % at 3 µM. shares compounds with rCAG binder. d(CAG) DNA oligo TO-PRO-1 dye displacement, fluorescence;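 active means inhibition above its plate's cutoff, the mean test-well inhibition plus 3 SD, cut at about 4.8% in these data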;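 further: 0% = DNA dye mix with DMSO and 100% = 100 µM mitoxantrone; hits displace the dye from DNA and so lower well fluorescence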
dCAG dye DR: DNA CAG dye complex inhibition, dose response counter-screen; IC50, µM; AID 686960; shares compounds with rCAG binder; 250 compounds, 20% hits; DNA CAG/GTC duplex TO-PRO-1 dye displacement fluorescence; in the data active means IC50 below about 10 µM
The depositor's hits bear a star; i = inactive; / = no result given. This is a sample that favours compounds with a hit; in the whole collection about 2.6% have one here.

SMILES	NR1D1 modulator	rCAG binder	NR2E3 ag-1	PG9 binder	NR2E3 ag-2	rCAG bind conf	DNA CAG counter	others
CC1(C(=O)NS(=O)(=O)c2ccc(F)cc2F)CCN1C(=O)CC(c1ccccc1)c1ccccc1 (stereo not given)	2	38*	-14	1	/	33	5.8*
COc1ccc2c(CC(=O)Nc3ccc4nc(N5CCOCC5)sc4c3)coc2c1	-2	15	-59	2	/	/	/
CCCc1cc(=O)[nH]c(SCC(=O)Nc2ccc(C)c(S(=O)(=O)N3CCCCC3)c2)n1	0	42*	-10	2	-1	37*	10*
Cc1ccc2nc(N3C(=O)C(O)=C(C(=O)c4cc5ccccc5o4)C3c3cccs3)sc2c1 (stereo not given)	/	/	-124	/	7	/	/
O=C(O)COc1ccccc1/C=N/NC(=O)c1cc(-c2ccc(F)cc2)nc2ccccc12	2	55*	23	1	1	43*	12*
CCOc1cc(/C=C2/SC(=S)NC2=O)ccc1OC(=O)c1ccco1	5	72*	16	-1	10	79*	43*
CN(C)C1=NC(=O)/C(=C/c2ccc(-c3ccc(S(N)(=O)=O)cc3)o2)S1	/	/	/	/	-15	/	/
CCOC(=O)c1cc(OC(=O)c2cccc([N+](=O)[O-])c2)n(-c2ccccc2)n1	-4	35*	3	-4	3	2	1
O=C(O)CCN1C(=O)c2ccc(NC(=O)C(c3ccccc3)c3ccccc3)cc2C1=O	-1	48*	8	4	1	35*	8.0*
CCOc1cc(/C=N/N=C2/NC(=O)C(CC(=O)O)S2)ccc1OCc1ccccc1Cl (stereo not given)	-1	64*	-34	1	3	46*	13*
CC(=O)Nc1ccc(NS(=O)(=O)c2ccc(-c3cnc(C4CC4)o3)cc2)cc1	-3	7	0	0	-1	/	/
CCOc1cc(/C=C2\SC(=Nc3ccc(CC)cc3)NC2=O)ccc1OCC(=O)O	-7	71*	-3	-3	2	47*	14*
O=C(NN1C(=O)c2cc(Br)ccc2NC1c1cc(Br)cc(Br)c1O)c1ccncc1 (stereo not given)	-6	51*	5	1	1	42*	14*
Cc1nn(-c2ccccc2)c(Cl)c1/C=N/Nc1ccc(S(=O)(=O)Nc2ccccc2C(=O)O)cc1[N+](=O)[O-]	3	52*	-12	2	2	92*	65*
CCCCCCCCCCCCCCCCCC(=O)OCC(O)CO (stereo not given)	0	/	/	/	/	/	/
CC(C)OC(=O)N(C)C[C@@H]1OCc2cnnn2CCCC(=O)N([C@H](C)CO)C[C@H]1C	-5	0	5	2	/	/	/
O=C(O)c1ccccc1C(=O)Nc1nc(-c2ccc3ccccc3c2)cs1	-5	70*	-63	0	2	63*	26*
S=c1[nH]nc(-c2n[nH]c3c2CCC3)n1N=Cc1ccc(OCc2ccccc2)cc1	-3	38*	/	/	/	43*	14*
CC(=O)N1CCN(C(=O)c2ccc(Cl)c(S(=O)(=O)N3CCCC3)c2)CC1	0	1	32	2	/	/	/
O=C1/C(=C/c2ccccn2)SC(=S)N1NS(=O)(=O)c1ccccc1	1	32	-1	-1	1	/	/
O=C(CSc1nnc(-c2ccccc2F)n1C1CCCCC1)Nc1cc(C(=O)O)ccc1Cl	8	38*	5	2	/	34	6.9*
CC(C)(C)c1ccc(S(=O)(=O)NC(=O)C2(C)CCN2C(=O)Cc2cccs2)cc1 (stereo not given)	10	3	-14	-2	/	/	/
COc1cc(/C=C2/C(=O)N(c3ccc(C(=O)O)cc3)N=C2C)cc(OC)c1O	1	-3	-10	-25	/	/	/
O=C(Nc1ccccc1C(=O)O)c1cccc(N2C(=O)c3ccccc3C2=O)c1	3	35*	9	1	2	18	1
Oc1ccc(/C=N/NC(=S)Nc2cccnc2)c(O)c1O	-32	44*	-58	-3	/	39*	15*
SMILES	NR1D1 modulator	rCAG binder	NR2E3 ag-1	PG9 binder	NR2E3 ag-2	rCAG bind conf	DNA CAG counter	others
CCOc1cc(C(=O)Nc2ccc(S(=O)(=O)Nc3nnc(CC)s3)cc2)cc(OCC)c1OCC	-2	63*	0	-4	0	67*	28*
FC(F)(F)C(F)(F)C(F)(F)c1nc2nc(Cl)c(Cl)nc2[nH]1	1	1	2	3	/	/	/
O=C(NCc1ccccc1)c1sc(=S)n2c1[nH]c(=O)c1ccccc12	-5	47*	7	0	-2	83*	50*
O=C(/C=C/c1ccc([N+](=O)[O-])cc1)c1ccco1	7	3	10	-1	2	/	/
Cc1cc(C(F)(F)F)c(C#N)c(SCC(=O)Nc2nc3cc(Br)ccc3s2)n1	-3	5	25	-3	0	/	/
N#Cc1cccc(NC(=O)COC(=O)c2cc(S(=O)(=O)Nc3ccccc3Cl)ccc2O)c1	-3	52*	18	0	/	45*	15*
N#C/C(=C\c1ccccc1OCc1ccc(C(=O)O)cc1)C(=O)Nc1ccc(O)cc1	1	44*	-25	1	0	34	10*
Cc1ccc(-c2cc(C(=O)Nc3ccc(S(=O)(=O)Nc4cc(C)on4)cc3)c3ccccc3n2)c(C)c1	-5	79*	12	-2	4	82*	53*
COCCn1c(N)c(N(Cc2ccccc2)C(=O)c2ccc(N3CCCC3=O)cc2)c(=O)[nH]c1=O	2	1	-20	-1	/	/	/
O=C1/C(=C/c2ccco2)SC(=S)N1c1cccnc1	-15	65*	6	-3	/	55*	26*
NC(c1csc(NC(=O)Nc2cccc(Cl)c2)n1)c1ccccc1Cl (stereo not given)	-4	41*	34	0	/	50*	17*
COc1ccc(CC(=O)Nc2ccc(C(=O)Nc3ccccc3C(=O)O)cc2)cc1OC	0	59*	5	3	-7	42*	9.9*
COc1cc(CNc2cccc3c2S(=O)(=O)N([C@H](C)c2ccccc2)C[C@@H](COCc2ccccc2)O3)cc(OC)c1OC	-4	8	/	2	/	/	/
CC(C)(C)OC(=O)[C@H]1[C@H](c2ccc([N+](=O)[O-])cc2)C2(C(=O)c3ccccc3C2=O)C2c3ccccc3C=NN21 (stereo not given in full)	2	36*	-1	0	-1	22	9.9*
COc1cccc(-n2c(SCC(=O)Nc3cc(C)on3)nc3ccccc3c2=O)c1	0	2	-20	3	-1	/	/
NC(=O)c1ncn([C@@H]2O[C@H](CNCc3ccccc3C#Cc3ccccc3)[C@@H](O)[C@H]2O)n1	-6	6	-15	0	/	/	/

Screening results from PubChem.
